{"source": "paper PMC10166105", "about": "(International Journal of Nanomedicine, 2023)", "key": {"PC3 cells": {"tested_on": "PC3 cells", "assay": "Cell proliferation assay in 2D monolayer culture", "format": "cell-based, human", "method_in_brief": "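PC3 cells were grown in RPMI 1640 with 10% FBS and antibiotics, seeded at 1×10^4 cells/well, attached for 24 h, then dosed in 2.5% FBS-RPMI 1640. Single doses of 50, 100 and 200 μM were read at 72 h; daily 50 μM dosing ran for 4 days. Readout was WST-1 for 1 h with absorbance at 450 nm, versus untreated cells, plus live/dead imaging. n = 3, one-way ANOVA.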"}, "PC3 spheroids": {"tested_on": "PC3 spheroids", "assay": "Anti-tumor response in 3D spheroid culture model", "format": "cell-based, human", "conditions": "PC3 3D spheroids, 50 μM, 7 days, n = 3", "method_in_brief": "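PC3 cells were suspended at 2000 cells/mL in 10% FBS-RPMI 1640 with 1% (v/v) Matrigel, plated in ultra-low-attachment wells, centrifuged at 1500 rpm for 10 min and grown at 37 °C, 5% CO2. After 4 days of spheroid formation, test compound was added once at final 50 μM in 2.5% FBS-RPMI. Spheroid area was imaged over 7 days and expressed as fold of day-0 area. n = 3.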"}, "[1]": {"conditions": "property table of leuprolide acetate; no matrix and reference not given; cited from earlier work"}, "[2]": {"conditions": "property table of leuprolide acetate; no reference given; cited from earlier work"}, "[3]": {"conditions": "pH 7.4"}}}
{"molecule": "CCNC(=O)[C@@H]1CCCN1C(=O)[C@H](CCCNC(=N)N)NC(=O)[C@H](CC(C)C)NC(=O)[C@@H](CC(C)C)NC(=O)[C@H](Cc1ccc(O)cc1)NC(=O)[C@H](CO)NC(=O)[C@H](Cc1c[nH]c2ccccc12)NC(=O)[C@H](Cc1c[nH]cn1)NC(=O)[C@@H]1CCC(=O)N1", "note": "[LEU, Leuprolide]", "values": [{"measurement": "Anti-proliferative effect (% of control)", "setting": "PC3 cells; PC3, treatment repeated daily at 50 µM for 4 days, WST-1, n = 3", "value": 8.9, "unit": "%"}, {"measurement": "Spheroid growth (spheroid area/volume), one-time treatment", "setting": "PC3 spheroids", "value": "expansion of spheroid volume"}, {"measurement": "Half-life", "setting": "[1]", "value": 3, "unit": "h"}, {"measurement": "Physiological charge", "setting": "[2]", "value": "+1"}]}
{"molecule": "Leuprolide–lauric acid nanoparticle [LLN]", "values": [{"measurement": "Change of particle size, short-time stability in PBS", "setting": "[3]", "value": "slight increase in the particle size"}]}
{"molecule": "Leuprolide–stearic acid nanoparticle [LSN]", "values": [{"measurement": "Change of particle size, short-time stability in PBS", "setting": "[3]", "value": "no significant difference"}]}
{"molecule": "Leuprolide–palmitic acid nanoparticle [LPN]", "values": [{"measurement": "Change of particle size, short-time stability in PBS", "setting": "[3]", "value": "no significant difference"}]}
{"molecule": "CCCCCCCCCCCCCCCCCC(=O)O", "note": "[SA, stearic acid]", "values": [{"measurement": "Cell survival / cell growth after one-time treatment", "setting": "PC3 cells; PC3, one-time treatment, 50, 100, 200 μM, 72 h incubation, WST-1", "value": "significantly inhibited cell growth"}]}
